One data set has as its target P-gp (Homo sapiens, UniProt P08183). Nature of the data set: P-gp bidirectional transport assay in human Caco-2 cell monolayers. It counts as in vitro ADME. To be noted: Caco-2, pH 7.4. For orientation: Passage across Caco-2 layers is used to estimate intestinal permeability.
Another data set is described as follows: Milademetan PBPK model. More on the design: species or system human. The essentials: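 Minimal PBPK model with one adjusting compartment and ADAM absorption that includes intestinal P-gp; renal and biliary clearance set to zero. Vss, kin, kout, Vsac and oral clearance fitted to healthy-subject plasma data after a single fasted 100 mg oral dose.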
The nature of data set [1]: Plasma protein unbound fraction measured in vitro. It counts as in vitro ADME.
Data set [2] can be described thus: Clinical food effect study. It counts as in vivo, human. The following applies: high-calorie, high-fat meal vs fasted state; unpublished in-house data.
Data set [3] in a line: Rat ADME study with [14C]milademetan. Format: in vivo. To be noted: single oral [14C]milademetan 30 mg/kg.
A short description of the next data set: Clinical DDI study U107. It counts as in vivo, human.
The conditions of data set [4]: ref NCT01877382, cited from earlier work; for maximum tolerated dose: advanced solid tumors or lymphomas.
For data set [5], the target named is T1, CYP3A4 (Homo sapiens, UniProt P08684). As to the kind of experiment: CYP3A inhibition. Format: in vitro ADME. The following applies: pooled human hepatic microsomes, probe midazolam.
Target sequence in this assay (P08684 2-503): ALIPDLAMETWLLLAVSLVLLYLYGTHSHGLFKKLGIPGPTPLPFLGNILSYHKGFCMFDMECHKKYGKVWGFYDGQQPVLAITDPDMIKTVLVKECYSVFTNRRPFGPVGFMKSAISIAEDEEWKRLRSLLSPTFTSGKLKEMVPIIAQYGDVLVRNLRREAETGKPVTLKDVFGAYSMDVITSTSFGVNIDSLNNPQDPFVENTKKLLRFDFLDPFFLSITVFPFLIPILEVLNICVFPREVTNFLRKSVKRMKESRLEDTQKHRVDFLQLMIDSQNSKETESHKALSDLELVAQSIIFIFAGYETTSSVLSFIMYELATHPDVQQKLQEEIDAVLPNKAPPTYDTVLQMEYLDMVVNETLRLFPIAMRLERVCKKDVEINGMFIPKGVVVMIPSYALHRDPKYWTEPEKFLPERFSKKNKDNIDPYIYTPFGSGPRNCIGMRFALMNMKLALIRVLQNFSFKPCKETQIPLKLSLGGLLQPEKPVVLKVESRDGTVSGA
The target of the next data set is CYP3A5 (Homo sapiens, UniProt P20815). As to the kind of experiment: Incubation of [14C]milademetan with recombinant human CYP3A5. Format: in vitro ADME. The following applies: [14C]milademetan 1 µM, 60 min, unpublished in-house data.
Sequence of CYP3A5 (P20815 whole entry): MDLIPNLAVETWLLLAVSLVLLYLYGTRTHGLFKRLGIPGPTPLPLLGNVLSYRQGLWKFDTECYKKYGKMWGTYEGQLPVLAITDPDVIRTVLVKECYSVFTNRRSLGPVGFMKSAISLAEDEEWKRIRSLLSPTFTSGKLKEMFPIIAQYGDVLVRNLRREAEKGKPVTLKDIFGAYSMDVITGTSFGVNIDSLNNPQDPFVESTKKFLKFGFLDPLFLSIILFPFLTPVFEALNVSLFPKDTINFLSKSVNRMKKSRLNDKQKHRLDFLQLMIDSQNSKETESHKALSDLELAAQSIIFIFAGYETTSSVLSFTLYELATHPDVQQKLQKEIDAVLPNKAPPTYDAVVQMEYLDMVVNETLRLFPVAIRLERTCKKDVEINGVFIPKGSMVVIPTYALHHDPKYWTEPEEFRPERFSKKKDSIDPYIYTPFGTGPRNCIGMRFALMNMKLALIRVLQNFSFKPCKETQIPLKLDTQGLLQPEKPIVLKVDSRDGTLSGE
Data set [6] has as its target T1, CYP3A4. Nature of the data set: Incubation of [14C]milademetan with recombinant human CYP3A4. It counts as in vitro ADME. The following applies: [14C]milademetan 1 µM, 60 min, unpublished in-house data.
Target sequence in this assay (P08684 whole entry): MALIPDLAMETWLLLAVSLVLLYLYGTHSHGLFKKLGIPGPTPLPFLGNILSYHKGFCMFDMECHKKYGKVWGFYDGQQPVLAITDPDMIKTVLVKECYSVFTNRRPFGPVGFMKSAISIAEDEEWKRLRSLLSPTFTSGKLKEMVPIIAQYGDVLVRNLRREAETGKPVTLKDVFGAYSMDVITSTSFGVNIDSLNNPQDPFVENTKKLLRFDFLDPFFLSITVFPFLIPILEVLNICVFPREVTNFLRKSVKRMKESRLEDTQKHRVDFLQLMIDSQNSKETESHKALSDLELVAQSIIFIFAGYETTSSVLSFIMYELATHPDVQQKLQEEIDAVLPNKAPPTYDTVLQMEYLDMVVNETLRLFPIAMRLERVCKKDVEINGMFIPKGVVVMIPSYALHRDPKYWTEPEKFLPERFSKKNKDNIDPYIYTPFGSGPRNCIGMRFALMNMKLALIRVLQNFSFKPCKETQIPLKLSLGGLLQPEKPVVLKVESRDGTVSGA
[7] abbreviates: Optimized by fitting clinical data (U107), milademetan alone, fasted.
Setting [8] is: bile duct–cannulated rats, up to 48 h.

Where “and” joins values, the source holds several entries; their conditions need not be identical. Identical values can stand only once. Like-named read-outs stand apart in the source and are kept apart here.

As a reminder, the Papp is the rate of passage across a membrane or cell layer, normalised by area and donor concentration. The microsomal CLint is the rate of metabolic loss divided by the concentration. A higher microsomal CLint goes with rapid turnover. As usually defined, the fraction unbound is free concentration divided by total concentration. Low readings indicate extensive binding, high ones weak binding. Broadly, the CL/F is clearance divided by bioavailability, as obtained after extravascular dosing. The term AUC(0-t) denotes exposure summed from dosing to a finite time, without extrapolation to infinity. Higher therefore signals more exposure. For orientation: Cmax means the peak of the concentration-time curve. For orientation: Tmax means the time at which the peak concentration occurs. Broadly, the Vd/F is the volume of distribution divided by bioavailability. A word on the half-life: it is the time in which the quantity being followed falls by half. Low values mean rapid decline, high ones slow decline. In general, Ki refers to a measure of affinity in units of concentration, obtained from inhibition or displacement.

Sequence of P-gp (P08183 whole entry): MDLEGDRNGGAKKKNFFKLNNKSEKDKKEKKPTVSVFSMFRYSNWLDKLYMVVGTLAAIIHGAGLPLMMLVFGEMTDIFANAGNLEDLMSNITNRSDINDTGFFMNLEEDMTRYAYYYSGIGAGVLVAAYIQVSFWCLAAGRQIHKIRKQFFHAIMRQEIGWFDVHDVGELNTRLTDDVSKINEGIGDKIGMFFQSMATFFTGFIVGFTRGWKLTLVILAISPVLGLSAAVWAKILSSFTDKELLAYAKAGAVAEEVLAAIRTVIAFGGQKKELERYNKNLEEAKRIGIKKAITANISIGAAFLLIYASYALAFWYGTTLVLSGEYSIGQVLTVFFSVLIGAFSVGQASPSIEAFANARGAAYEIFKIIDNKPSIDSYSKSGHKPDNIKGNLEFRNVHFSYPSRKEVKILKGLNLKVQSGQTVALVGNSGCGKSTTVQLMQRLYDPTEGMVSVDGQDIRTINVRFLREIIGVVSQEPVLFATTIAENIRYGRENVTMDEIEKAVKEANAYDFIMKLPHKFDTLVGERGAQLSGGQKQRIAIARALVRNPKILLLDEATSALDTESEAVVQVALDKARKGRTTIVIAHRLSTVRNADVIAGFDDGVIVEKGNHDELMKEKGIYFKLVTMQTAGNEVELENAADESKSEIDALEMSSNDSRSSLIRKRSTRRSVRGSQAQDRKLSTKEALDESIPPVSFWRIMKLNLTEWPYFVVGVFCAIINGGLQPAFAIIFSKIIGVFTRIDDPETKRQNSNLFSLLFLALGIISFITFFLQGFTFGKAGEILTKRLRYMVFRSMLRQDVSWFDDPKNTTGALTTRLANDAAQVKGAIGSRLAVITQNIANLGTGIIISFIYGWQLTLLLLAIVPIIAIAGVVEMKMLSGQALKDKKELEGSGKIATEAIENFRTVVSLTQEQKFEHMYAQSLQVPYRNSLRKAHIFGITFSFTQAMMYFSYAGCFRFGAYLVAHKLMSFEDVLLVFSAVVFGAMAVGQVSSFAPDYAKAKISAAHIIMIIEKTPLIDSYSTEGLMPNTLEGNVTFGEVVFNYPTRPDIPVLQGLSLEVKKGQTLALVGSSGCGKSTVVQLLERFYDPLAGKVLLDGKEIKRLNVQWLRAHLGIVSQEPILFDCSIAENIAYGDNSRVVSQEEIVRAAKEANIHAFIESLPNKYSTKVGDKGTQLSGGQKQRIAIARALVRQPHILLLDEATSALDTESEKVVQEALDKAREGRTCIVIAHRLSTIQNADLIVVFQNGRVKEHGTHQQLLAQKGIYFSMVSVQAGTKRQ

Compound `CC1(C)CCC2(CC1)N[C@@H](C(=O)N[C@@H]1CC[C@@H](C(N)=O)OC1)[C@H](c1ccnc(Cl)c1F)[C@]21C(=O)Nc2cc(Cl)ccc21` [milademetan] came in with a Papp at 120 min at P-gp of 17 ×10⁻⁶ cm/s. Moreover, the “Vsac (volume of single adjusting compartment)” value in the data set “Milademetan PBPK model” (setting [7]) stood at 0.5 L/kg. Further, the “kin (first-order rate constant to single adjusting compartment)” value in “Milademetan PBPK model” (setting [7]) worked out at 0.07 h⁻¹. In addition, the “kout (first-order rate constant from single adjusting compartment)” value in “Milademetan PBPK model” (setting [7]) amounted to 0.07 h⁻¹. For the same compound, the “CLint,CYP3A4 (CYP3A4-specific intrinsic clearance)” value in “Milademetan PBPK model” (Optimized by fitting clinical data (U107), milademetan and itraconazole sequence) was 0.459 µL/min/pmol of isoform. The “oral clearance (CLpo), optimized” value in the data set “Milademetan PBPK model” (fitted to period one of sequence AB (alone, fasted), U107) amounted to 8.5 L/h. The compound also yielded a microsomal CLint in the data set “Milademetan PBPK model” (human) of 40.2 µL/min/mg. The “fmCYP3A4 (fraction metabolized by CYP3A4)” value in “Milademetan PBPK model” (optimized to recover observed AUCR and CmaxR of sequence AB (itraconazole)) amounted to 0.58. Also, the fraction unbound in data set [1] is 0.02. Further, in [2], the “reduction of exposure (AUC) with food” value stood at 24%. For the same compound, in data set [3] (setting [8]), the “biliary excretion of radioactivity” value was 20.4 ± 1.8 % of the dose. The “radioactivity recovered in feces” value in [3] (setting [8]) is 75.1 ± 3.3 % of the dose; in data set [3] (noncannulated rats, after 168 hours), 94.2 ± 0.7%. Moreover, the CL/F in “Clinical DDI study U107” (100 mg alone, fasted (sequence AB, treatment A), geometric mean (CV%)) was 6.8 L/h and 6.80 L/h and 6.80 (33.5) L/h; in the data set “Clinical DDI study U107” (100 mg with itraconazole (treatment B), geometric mean (CV%)), 3.13 L/h and 3.13 (35.4) L/h; in “Clinical DDI study U107” (100 mg with posaconazole (treatment C), geometric mean (CV%)), 2.91 L/h and 2.91 (25.5) L/h. Also, the AUC(0-t) in the data set “Clinical DDI study U107” (human, plasma, oral, 100 mg, AUClast, 100 mg alone, 2 h following a full meal (sequence AC, treatment A), geometric mean (CV%)) is 13500 ng·h/mL. Besides, in the data set “Clinical DDI study U107” (human, plasma, oral, 100 mg, Cmax, 100 mg alone, 2 h following a full meal (sequence AC, treatment A), geometric mean (CV%)), the Cmax came out at 675 ng/mL. In addition, the Tmax in the data set “Clinical DDI study U107” (human, plasma, oral, 100 mg, Tmax, 100 mg alone, 2 h following a full meal (sequence AC, treatment A), median (minimum–maximum)) stood at 3.03 h. This compound also yielded a Vd/F in “Clinical DDI study U107” (human, plasma, oral, 100 mg, Vz/F, 100 mg alone, 2 h following a full meal (sequence AC, treatment A), geometric mean (CV%)) of 223 L. This compound also gave a half-life in the data set “Clinical DDI study U107” (human, plasma, oral, 100 mg, t1/2, 100 mg alone, 2 h following a full meal (sequence AC, treatment A), arithmetic mean (SD)) of 21.3 h. The accumulation at steady-state in data set [4] (120 mg q.d. 21/28, after 18–21 days of continuous dosing) was 1.8 fold. Also, in data set [4] (dose range 15–340 mg), the “dose proportionality of systemic exposure” value was “dose‐proportional increase in systemic drug exposure”. For the same compound, the maximum tolerated dose in [4] (q.d. 3/14 × 2 schedule) is listed as 260 mg; in data set [4] (q.d. 21/28 schedule), 160 mg. The same compound yielded a KI (inactivation) at CYP3A4 [5] of 60.5 µM. For the same compound, the Ki on CYP3A4 [5] amounted to 4.2 µM. Further, the remaining parent on CYP3A5 was 84 % of the total radioactivity; on CYP3A4 [6] it was 61 % of the total radioactivity.
On to `CC(C)NCC(O)COc1cccc2ccccc12` (stereo not drawn) [Propranolol, reference compound], for which the Papp on P-gp was found to be 43 ×10⁻⁶ cm/s.

Source of the values: publication PMC8604211 (Clinical and Translational Science, 2021).
